The values below come from ChEMBL document CHEMBL1287658, “Reinvestigation of structure-activity relationship of methoxylated chalcones as antimalarials: synthesis and evaluation of 2,4,5-trimethoxy substituted patterns as lead candidates derived from abundantly available natural β-asarone” (Eur J Med Chem, 2010).

The subject of series [1] is Plasmodium falciparum. Put plainly: Resistance index, ratio of IC50 for Plasmodium falciparum Dd2 to IC50 for Plasmodium falciparum 3D7. Type of series: functional. In a few lines: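 Ratio of IC50 against Dd2 to IC50 against 3D7. Both IC50s come from the same 72 h SYBR Green I assay: sorbitol-synchronised rings, 2% hematocrit, 1% parasitemia, 0 to 10^-4 M in triplicate, 0.4% final DMSO. Each IC50 taken by visual matching of 50% growth inhibition.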

The test system of series [2] is Plasmodium falciparum. Put plainly: Inhibition of Plasmodium falciparum-mediated human hemoglobin degradation at 100 uM. It is filed as functional, organism-based.
For series [3], the system named is Plasmodium falciparum. Put plainly: Antimalarial activity against chloroquine-sensitive Plasmodium falciparum 3D7 infected in human O+ erythrocytes after 72 hrs by SYBR Green-1 fluorescence based assay. Type of series: functional, organism-based. The conditions noted are these: 3D7, 72 h. A digest of the protocol:
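P. falciparum 3D7 kept in O+ human erythrocytes, 4% hematocrit, RPMI 1640 with Albumax, hypoxanthine and gentamicin, 37 °C under 5% O2/5% CO2/90% N2. Sorbitol-synchronized rings were plated at 2% hematocrit, 1% parasitemia with drug 0–10^-4 M (0.4% DMSO final), triplicate wells, 72 h. SYBR Green I read at ex 497/em 520 nm. IC50 by visual matching of 50% growth inhibition.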

A short description of series [4]: Selectivity index, ratio of TC50 for human HeLa cells to IC50 for Plasmodium falciparum 3D7. It is filed as toxicity, cell-based. In a few lines:
(§1)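 Selectivity index was TC50 (24 h MTT in HeLa or L929) divided by IC50 against 3D7 (72 h SYBR Green I growth assay).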

A short description of series [5]: Selectivity index, ratio of TC50 for mice (Mus musculus) L929 cells to IC50 for Plasmodium falciparum 3D7. Type of series: toxicity, cell-based. A digest of the protocol:
as §1

For series [6], the system named is Plasmodium falciparum. Description: Antimalarial activity against chloroquine-resistant Plasmodium falciparum Dd2 infected in human O+ erythrocytes after 72 hrs by SYBR Green-1 fluorescence based assay. The conditions noted are these: Dd2, 72 h. It is filed as functional, organism-based. In a few lines: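 Ring-stage culture (5% sorbitol synchronised) plated at 2% hematocrit, 1% parasitemia in RPMI 1640 with 0.5% Albumax, hypoxanthine, gentamicin; 37 °C, 5% O2/5% CO2/90% N2. Compounds from DMSO stock, final 0.4% DMSO, 0 to 10^-4 M, triplicate wells. 72 h, then SYBR Green I fluorescence (ex 497/em 520 nm). IC50 by visual matching of 50% growth inhibition.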

The test system of series [7] is L929. Put plainly: Cytotoxicity against mouse L929 cells assessed as cell viability after 24 hrs by MTT assay. Type of series: cell-based. The note with it: l929, 24 h. In a few lines: (§2)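 HeLa and L929 cells were grown in RPMI with 10% FBS, seeded at 10⁴ cells/well overnight, then exposed to drug for 24 h at 37 °C, 5% CO2. DMSO at 10% final was the positive control. MTT was added for 4 h, then formazan was dissolved in DMSO and read at 570 nm. TC50 was taken from dose-response curves.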

Series [8] has as its system HeLa. Put plainly: Cytotoxicity against human HeLa cells assessed as cell viability after 24 hrs by MTT assay. Type of series: cell-based. In a few lines:
as §2
Background: Formazan colour is commonly taken as a measure of viable cells.

Structures are written as SMILES. Activity calls are given as the source filed them. The rule behind the calls is not given here.

`COc1cc(/C=C/C(=O)c2ccc(Cl)cc2)cc(OC)c1OC`: the “Ratio IC50” value in series [1] was 2.5. For the same molecule, the inhibition entry in series [2] is “inactive”. Also, the IC50 in series [3] worked out at 4.6 µM; in series [6] it was 11.5 µM. The selectivity ratio in series [4] is 3; in series [5], 2.8.

For the molecule `COc1cc(OC)c(OC)cc1/C=C/C(=O)c1ccc(Cl)cc1`, the “Ratio IC50” value in series [1] is 1.7. In series [2], the inhibition entry was “inactive”. Besides, the results for the IC50 in series [3] and in series [6] were 4 µM and 6.9 µM, respectively. Further, the selectivity ratio worked out at 9 in series [4] and 8.3 in series [5].

In the case of `O=C(/C=C/c1ccc(Cl)cc1)c1ccc([N+](=O)[O-])cc1`, the inhibition entry in series [2] is “inactive”. This molecule also had an IC50 in series [3] of 78 µM.

Consider `COc1cc(OC)c(OC)cc1CCC(O)c1ccc(Cl)cc1` (centres undefined), for which, in series [2], the inhibition result was “inactive”. For the same molecule, the half-inhibitory concentration (IC50) in series [3] is 50 µM.

As for `COc1cc(OC)c(OC)cc1/C=C/C(=O)/C=C/c1ccc(Br)cc1`, in series [2], the inhibition result was “inactive”. Further, the IC50 in series [3] is 18 µM.

For `COc1ccc(C(=O)/C=C/c2ccc(Cl)cc2)cc1`, the inhibition result in series [2] is “inactive”. The molecule also returned a half-inhibitory concentration (IC50) in series [3] of 88 µM.

Turning to `O=C(/C=C/c1cccs1)c1ccc([N+](=O)[O-])cc1`, the inhibition result in series [2] is “inactive”. In series [3], this molecule returned an IC50 of 170 µM.

`COc1cc(OC)c(OC)cc1/C=C/C=C/C(=O)c1ccc(Br)cc1`: in series [2], the inhibition entry was “inactive”. In addition, the concentration for half-maximal inhibition (IC50) in series [3] came to 12.2 µM.

As for `O=C(/C=C/c1ccc(Cl)cc1)c1ccc(O)cc1`, the inhibition entry in series [2] is “inactive”. Also, the half-inhibitory concentration (IC50) in series [3] was 30 µM.

As for `COc1cc(OC)c(C(CC(=O)c2ccc(Cl)cc2)c2c[nH]c3ccccc23)cc1OC` (centres undefined), the inhibition entry in series [2] is “inactive”. Besides, in series [3], the IC50 turned out to be 8.6 µM.

`COc1ccc(/C=C/C(=O)c2ccc(Cl)cc2)c(OC)c1`: in series [1], the “Ratio IC50” value is listed as 1.1. The inhibition result in series [2] is “inactive”. Further, the IC50 in series [3] is 6 µM; in series [6], 6.8 µM. For the same molecule, the selectivity ratio in series [4] was above 16.6; in series [5] it was 14.6.

As to `CCN(CC)CCCC(C)Nc1ccnc2cc(Cl)ccc12` (centres undefined), the inhibition entry in series [2] is “inactive”.

With `C=CCOc1ccc(C(=O)/C=C/c2ccc(Cl)cc2)cc1`, the inhibition result in series [2] was “inactive”. This molecule returned a half-inhibitory concentration (IC50) in series [3] of 75 µM.

As to `COc1cc(OC)c(OC)cc1/C=C/C(=O)c1ccc(C#N)cc1`, the inhibition result in series [2] was “inactive”. For the same molecule, the IC50 in series [3] was above 100 µM.

For `COc1ccc(/C=C/C(C)=O)c(OC)c1`, the inhibition entry in series [2] is “inactive”. The same molecule displayed a 50% inhibitory concentration (IC50) in series [3] of 48.5 µM.

`COc1cc(OC)c(OC)cc1/C=C/C(=O)c1ccc(OC)c(OC)c1OC`: the inhibition result in series [2] was “inactive”. Besides, the 50% inhibitory concentration (IC50) in series [3] amounted to 7.8 µM.

Take `O=C(/C=C/c1ccc(Cl)cc1)c1ccc2c(c1)OCO2`: the inhibition result in series [2] is “inactive”. The IC50 in series [3] worked out at 97.9 µM.

For the molecule `COc1cc(OC)c(OC)cc1/C=C/C(=O)c1ccc(Cl)c(Cl)c1`, the inhibition entry in series [2] was “inactive”. For the same molecule, the IC50 in series [3] is above 20 µM.

With `COc1ccc(C(=O)/C=C/c2ccc(Cl)c(Cl)c2)cc1`, the inhibition entry in series [2] was “inactive”. Besides, the 50% inhibitory concentration (IC50) in series [3] is above 200 µM.

Regarding `COc1ccc(C(=O)/C=C/c2cc(OC)c(OC)cc2OC)cc1`, in series [2], the inhibition result is “inactive”. In series [3], this molecule came in with a concentration for half-maximal inhibition (IC50) of 11.5 µM.

With `COc1ccc(/C=C/C(=O)c2ccc(Cl)cc2)cc1`, in series [2], the inhibition result is “inactive”. Also, the IC50 in series [3] is 28.8 µM.

Take `COc1cc(OC)c(/C=C/C(=O)c2ccc(Cl)cc2)c(OC)c1`: the inhibition entry in series [2] is “inactive”. In addition, in series [3], the IC50 was 8 µM.

`COc1cc(OC)c(OC)cc1/C=C/C(=O)c1ccc([N+](=O)[O-])cc1`: the inhibition result in series [2] was “inactive”. In series [3], this molecule showed a half-inhibitory concentration (IC50) above 200 µM.

As to `COc1cc(OC)c(OC)cc1/C=C/C(=O)c1ccc(I)cc1`, in series [1], the “Ratio IC50” value is recorded as 3.7. The inhibition entry in series [2] is “inactive”. In addition, the half-maximal inhibitory concentration (IC50) is 2 µM in series [3] and 7.5 µM in series [6]. Further, the selectivity ratio in series [4] is 50; in series [5] it was above 50. Also, the Activity result in series [7] and in series [8] was “Non-toxic” in each case.

`C=CCn1cc(C(CC(=O)c2ccc(Cl)cc2)c2cc(OC)c(OC)cc2OC)c2ccccc21` (centres undefined): the inhibition entry in series [2] is “inactive”. The molecule further gave an IC50 in series [3] of 8.4 µM.

Turning to `O=C(/C=C/c1ccc(Cl)cc1)c1ccc(Cl)cc1` [4',4-DICHLOROCHALCONE], the inhibition result in series [2] is “inactive”. Besides, the IC50 in series [3] was found to be 65 µM.

On to `O=C(/C=C/c1ccco1)c1ccc([N+](=O)[O-])cc1`, for which, in series [2], the inhibition entry is “inactive”. Further, the IC50 in series [3] is above 200 µM.

Turning to `COc1cc(OC)c(OC)cc1CCC(=O)c1ccc(Cl)cc1`, the inhibition entry in series [2] is “inactive”. In series [3], the IC50 worked out at 64 µM.

For `COc1cc(OC)c(OC)cc1/C=C/C(=O)c1ccc(-c2ccc(Br)cc2)cc1`, in series [2], the inhibition entry was “inactive”. Moreover, the IC50 in series [3] stood at 47 µM.

On to `C=CCn1cc(/C(=C\C(=O)c2ccc(Br)cc2)c2cc(OC)c(OC)cc2OC)c2ccccc21`, for which the inhibition entry in series [2] is “inactive”. Besides, in series [3], the half-maximal inhibitory concentration (IC50) turned out to be 17.5 µM.

Regarding `O=C(/C=C/c1ccc(Cl)cc1)c1ccc(Br)cc1`, the inhibition result in series [2] is “inactive”. The molecule also yielded a concentration for half-maximal inhibition (IC50) in series [3] of 50 µM.

Consider `COc1cc(OC)c(OC)cc1/C=C/C(=O)c1ccc(Br)cc1`, for which, in series [1], the “Ratio IC50” value came to 2.8. For the same molecule, in series [2], the inhibition result is “inactive”. Besides, the half-inhibitory concentration (IC50) came out at 1.8 µM in series [3] and 5 µM in series [6]. Moreover, the selectivity ratio turned out to be 31.7 in series [4] and 55.6 in series [5]. In addition, the Activity result in series [7] and in series [8] was “Non-toxic” in each case.

For `C=CC(C)(C)c1cc(/C=C/C(=O)c2ccc(O)cc2)c(OC)cc1O` [LICOAGROCHACONE A], in series [2], the inhibition entry was “inactive”. Besides, the IC50 in series [3] stood at 4.1 µM.

One may read the IC50 as the concentration that gives 50% inhibition. Low readings indicate greater potency in that assay, high ones weaker potency in that assay.
